Data on 23 molecules can be found in publication PMC10209631 (RSC Advances, 2023).

Read-outs that look alike come from different tables or passages of the source.

For data set [1], the system named is normal fibroblasts (WI-38). The data set can be described thus: Cytotoxicity. Conditions: for IC50: read-out: IC50, normal fibroblasts WI-38; for selectivity index (SI): SI = WI-38 IC50/IC50 against cancer cells; for toxicity to the normal fibroblasts (in words): WI-38 versus cancer cells.
Data set [2] relates to HepG2. Nature of the data set: Antiproliferative activity. The class given is cell-based. Conditions: Homo sapiens, HepG2, 48 h, read-out: antiproliferative activity IC50, HepG2.
Data set [3] deals with MCF-7 cells. The data set can be described thus: Apoptosis assay by annexin V-PI. The format is cell-based, human. Particulars: MCF7, IC50 concentration, 48 h; for necrotic cells (upper left quadrant, UL): DMSO 0.1%. The procedure, abridged:
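MCF-7 cells seeded at 1 × 10⁵ cells per mL and held overnight at 37 °C, 5% CO₂. Test compound or DMSO added in fresh medium for 48 h. Cells trypsinized, washed twice in PBS, and stained 15 min with annexin V-FITC plus propidium iodide in binding buffer. Flow cytometry scored early apoptotic (LR), late apoptotic (UR) and necrotic (UL) quadrants.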

Data set [4] deals with MCF-7 cells. The data set can be described thus: Cell cycle analysis. Conditions: MCF7, IC50 concentration, 48 h. The class given is cell-based, human.

The IC50 is the concentration that inhibits the measured activity by half. Turning to `Nc1nnc(NC(=O)c2ccccc2)s1` [Compound 2, N-(5-Amino-1,3,4-thiadiazol-2-yl)benzamide], the 50% inhibitory concentration (IC50) in data set [1] (Homo sapiens, WI-38, 48 h) was found to be 17.6 ± 4.1 µM; in data set [2], 14.1 ± 1.5 µM. The “selectivity index (SI)” value in data set [1] turned out to be 1.0.
For `N#CCC(=O)Nc1nnc(NC(=O)c2ccccc2)s1` [Compound 3, N-(5-(2-Cyanoacetamido)-1,3,4-thiadiazol-2-yl)benzamide], the IC50 in data set [1] (Homo sapiens, WI-38, 48 h) was 37.4 ± 2.5 µM; in data set [2], 31.3 ± 5.1 µM. Moreover, in data set [1], the “selectivity index (SI)” value was determined as 1.2.
Consider `N=c1oc2ccccc2cc1C(=O)Nc1nnc(NC(=O)c2ccccc2)s1` [Compound 4, N-(5-Benzamido-1,3,4-thiadiazol-2-yl)-2-imino-2H-chromene-3-carboxamide], for which, in data set [1] (Homo sapiens, WI-38, 48 h), the IC50 was determined as 29.4 ± 2.2 µM. Further, in data set [1], the “selectivity index (SI)” value came out at 1.3 and the “toxicity to the normal fibroblasts (in words)” value (“toxicity” below) is given as “toxic to the normal fibroblasts”. In addition, in data set [2], the IC50 worked out at 48.5 ± 2.9 µM.
`O=C(Nc1nnc(NC(=O)c2cc3ccccc3oc2=O)s1)c1ccccc1` [Compound 5, N-(5-Benzamido-1,3,4-thiadiazol-2-yl)-2-oxo-2H-chromene-3-carboxamide]: the IC50 in data set [1] (Homo sapiens, WI-38, 48 h) was found to be 91.2 ± 4.6 µM; in data set [2], 63.9 ± 8.9 µM. The “selectivity index (SI)” value in data set [1] was determined as 1.5.
In the case of `COc1ccc(C=C(C#N)C(=O)Nc2nnc(NC(=O)c3ccccc3)s2)cc1` [Compound 6b, N-(5-(2-Cyano-3-(4-methoxyphenyl)acrylamido)-1,3,4-thiadiazol-2-yl)benzamide], in data set [3], the “induction of apoptosis (in words)” value is “did not induce apoptosis” and the “necrotic cells (upper left quadrant, UL)” value was 12.5%. Also, in data set [1] (Homo sapiens, WI-38, 48 h), the concentration for half-maximal inhibition (IC50) is 50.4 ± 0.9 µM. For the same molecule, in data set [1], the “selectivity index (SI)” value came to 4.9. Further, the IC50 in data set [2] was 15.9 ± 1.3 µM. Besides, in data set [4] (DMSO 7.4%), the “sub-G1 percent of cells” value came out at 53.6%.
On to `N#CC(=Cc1ccc(Cl)cc1Cl)C(=O)Nc1nnc(NC(=O)c2ccccc2)s1` [Compound 7a, N-(5-(2-Cyano-3-(2,4-dichlorophenyl)acrylamido)-1,3,4-thiadiazol-2-yl)benzamide], for which the IC50 was determined as 9.18 ± 3.6 µM in data set [1] (Homo sapiens, WI-38, 48 h) and 6.34 ± 0.9 µM in data set [2]. For the same molecule, in data set [1], the “selectivity index (SI)” value was found to be 1.5. In addition, in data set [1], the “toxicity” value is “toxic to the normal fibroblasts”.
For `N#CC(=Cc1ccc(Cl)cc1)C(=O)Nc1nnc(NC(=O)c2ccccc2)s1` [Compound 7b, N-(5-(3-(4-Chlorophenyl)-2-cyanoacrylamido)-1,3,4-thiadiazol-2-yl)benzamide], the IC50 is 42.1 ± 2.7 µM in data set [1] (Homo sapiens, WI-38, 48 h) and 14.7 ± 2.1 µM in data set [2]. In data set [1], the “selectivity index (SI)” value is on record as 2.4.
The like results for `N#CC(=Cc1ccco1)C(=O)Nc1nnc(NC(=O)c2ccccc2)s1` [Compound 7c, N-(5-(2-Cyano-3-(furan-2-yl)acrylamido)-1,3,4-thiadiazol-2-yl)benzamide] were, in that order, 22.6 ± 3 µM, 16.3 ± 1.8 µM and 0.8.
As for `N#CC(=Cc1cccs1)C(=O)Nc1nnc(NC(=O)c2ccccc2)s1` [Compound 7d, N-(5-(2-Cyano-3-(thiophen-2-yl)acrylamido)-1,3,4-thiadiazol-2-yl)benzamide], the half-maximal inhibitory concentration (IC50) in data set [1] (Homo sapiens, WI-38, 48 h) was determined as 12.3 ± 1.2 µM. Further, in data set [1], the “selectivity index (SI)” value amounted to 0.4 and the “toxicity” value is listed as “toxic to the normal fibroblasts”. In addition, the IC50 in data set [2] amounted to 66.1 ± 3.5 µM.
On to `N#CC(=Cc1ccc([N+](=O)[O-])cc1)C(=O)Nc1nnc(NC(=O)c2ccccc2)s1` [Compound 7e, N-(5-(2-Cyano-3-(4-nitrophenyl)acrylamido)-1,3,4-thiadiazol-2-yl)benzamide], for which the IC50 in data set [1] (Homo sapiens, WI-38, 48 h) is 23.4 ± 3.6 µM; in data set [2], 56.3 ± 7.8 µM. Also, the “selectivity index (SI)” value in data set [1] is 0.4.
In the same order, the values of `COc1cc(C=C(C#N)C(=O)Nc2nnc(NC(=O)c3ccccc3)s2)ccc1O` [Compound 7f, N-(5-(2-Cyano-3-(4-hydroxy-3-methoxyphenyl)acrylamido)-1,3,4-thiadiazol-2-yl)benzamide] are 14.5 ± 0.3 µM, 21.3 ± 3.7 µM and 0.9.
The like results for `Cc1cc(C)n(-c2nnc(NC(=O)c3ccccc3)s2)c(=O)c1C#N` [Compound 9, N-(5-(3-Cyano-4,6-dimethyl-2-oxopyridin-1(2H)-yl)-1,3,4-thiadiazol-2-yl)benzamide] were, in that order, 50.4 ± 0.9 µM, 39.1 ± 2.7 µM and 2.5.
The like results for `Cc1cc(-c2ccccc2)n(-c2nnc(NC(=O)c3ccccc3)s2)c(=O)c1C#N` [Compound 10, N-(5-(3-Cyano-4-methyl-2-oxo-6-phenylpyridin-1(2H)-yl)-1,3,4-thiadiazol-2-yl)benzamide] were, in that order, more than 100 µM, 19.4 ± 1.5 µM and 1.7.
On to `N#CC(C(=O)Nc1nnc(NC(=O)c2ccccc2)s1)=C1SC(=O)CN1c1ccccc1` [Compound 12, N-(5-(2-Cyano-2-(5-oxo-3-phenylthiazolidin-2-ylidene)acetamido)-1,3,4-thiadiazol-2-yl)benzamide], for which the IC50 in data set [1] (Homo sapiens, WI-38, 48 h) is more than 100 µM; in data set [2], 69.5 ± 6.5 µM.
As to `N#CC(C(=O)Nc1nnc(NC(=O)c2ccccc2)s1)=C1SCCN1c1ccccc1` [Compound 14, N-(5-(2-Cyano-2-(3-phenylthiazolidin-2-ylidene)acetamido)-1,3,4-thiadiazol-2-yl)benzamide], the 50% inhibitory concentration (IC50) in data set [1] (Homo sapiens, WI-38, 48 h) was 53.8 ± 3.4 µM; in data set [2], more than 100 µM. Further, in data set [1], the “selectivity index (SI)” value worked out at 0.8.
Consider `N#Cc1c(Nc2ccccc2)n2nc(NC(=O)c3ccccc3)sc2nc1=O` [Compound 15, N-(6-Cyano-7-oxo-5-(phenylamino)-7H-[1,3,4]thiadiazolo[3,2-a]pyrimidin-2-yl)benzamide], for which the IC50 in data set [1] (Homo sapiens, WI-38, 48 h) is 19.4 ± 1.5 µM; in data set [2], 16.8 ± 1.7 µM. Moreover, the “selectivity index (SI)” value in data set [1] amounted to 1.4.
The like results for `N#CC(C(=O)Nc1nnc(NC(=O)c2ccccc2)s1)C(=S)Nc1ccccc1` (centres unmarked) [Compound 16, N-(5-(2-Cyano-3-(phenylamino)-3-thioxopropanamido)-1,3,4-thiadiazol-2-yl)benzamide] were, in that order, 85.9 ± 1.9 µM, 14.7 ± 2.3 µM and 4.1.
`CSC(SC)=C(C#N)C(=O)Nc1nnc(NC(=O)c2ccccc2)s1` [Compound 17, N-(5-(2-Cyano-3,3-bis(methylthio)acrylamido)-1,3,4-thiadiazol-2-yl)benzamide]: the 50% inhibitory concentration (IC50) stood at 81.2 ± 4.1 µM in data set [1] (Homo sapiens, WI-38, 48 h) and 12.5 ± 1 µM in data set [2]. In addition, the “selectivity index (SI)” value in data set [1] is reported as 6.0.
Take `N#CC(C(=O)Nc1nnc(NC(=O)c2ccccc2)s1)=C1Nc2ccccc2N1` [Compound 18, N-(5-(2-Cyano-2-(1,3-dihydro-2H-benzo[d]imidazole-2-ylidene)acetamido)-1,3,4-thiadiazol-2-yl)benzamide]: the IC50 is more than 100 µM in data set [1] (Homo sapiens, WI-38, 48 h) and 47.3 ± 8.2 µM in data set [2]. Moreover, the “selectivity index (SI)” value in data set [1] is reported as 1.5.
Turning to `N#CC(C(=O)Nc1nnc(NC(=O)c2ccccc2)s1)=C1Nc2ccccc2O1` [Compound 19, N-(5-(2-(Benzo[d]oxazol-2(3H)-ylidene)-2-cyanoacetamido)-1,3,4-thiadiazol-2-yl)benzamide], the “necrotic cells (upper left quadrant, UL)” value in data set [3] is 15%. In addition, the “early apoptosis (lower-right quadrant, LR)” value in data set [3] (DMSO 3.2%) amounted to 15%. In addition, the IC50 is 60.3 ± 3.7 µM in data set [1] (Homo sapiens, WI-38, 48 h) and 19.4 ± 1.5 µM in data set [2]. In addition, in data set [1], the “selectivity index (SI)” value is listed as 6.1. Besides, the “cells arrested at G2/M” value in data set [4] (DMSO 4.6%) was 23.3%.
With `N#CC(C(=O)Nc1nnc(NC(=O)c2ccccc2)s1)=C1Oc2cccnc2O1` [Compound 20, N-(5-(2-([1,3]dioxolo[4,5-b]pyridin-2-ylidene)-2-cyanoacetamido)-1,3,4-thiadiazol-2-yl)benzamide], the IC50 in data set [1] (Homo sapiens, WI-38, 48 h) worked out at 42.7 ± 2.7 µM; in data set [2], 29.6 ± 3.1 µM. Also, the “selectivity index (SI)” value in data set [1] amounted to 1.5.
In the case of `COc1cccc2c1C(=O)c1c(O)c3c(c(O)c1C2=O)C[C@@](O)(C(=O)CO)C[C@@H]3O[C@H]1C[C@H](N)[C@H](O)[C@H](C)O1` [DOX, Doxorubicin, reference compound], the half-maximal inhibitory concentration (IC50) in data set [2] was found to be 4.5 ± 0.2 µM.
As for “N-(5-(2-Cyano-2-(4,6-dioxo-1-phenylpiperidin-2-ylidene)acetamido)-1,3,4-thiadiazol-2-yl)benzamide [Compound 13]”, in data set [1], the “selectivity index (SI)” value was found to be 0.5. For the same molecule, the IC50 in data set [1] (MTT, 48 h, mean ±SEM, three independent experiments) was 23.6 ± 3.2 µM.
